The source made the active and inactive calls. No cut-off for these calls is given here.
What was measured:
[1] = Growth inhibition of human CUTLL1 cells in presence of 1 uM dexamethasone after 48 hrs by alamar blue assay; type: functional, cell-based; conditions: CUTLL1, 48 h
In short: (§1)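 CUTLL1 cells given compound alone or with dexamethasone 1 μM. Growth inhibition measured by alamar blue after 48 h.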

[2] = Growth inhibition of human CUTLL1 cells in absence of 1 uM dexamethasone after 48 hrs by alamar blue assay; type: functional, cell-based; conditions: CUTLL1, 48 h; in short: as §1
CUTLL1 [3] = assay: Growth inhibition of human CUTLL1 cells at 12.5 to 50 uM in presence of 1 uM dexamethasone and 1 uM […] and glucocorticoid receptor antagonist RU486 after 24 hrs by alamar blue assay
CUTLL1 [4] = assay: Growth inhibition of human CUTLL1 cells with high GR expression levels after 48 hrs by alamar blue assay; type: functional, cell-based
In short: (§2)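 Human CUTLL1 T-ALL cells engineered to express high (overexpressed) or low (knockdown) glucocorticoid receptor levels. Exposed to compound alone or with 1 μM dexamethasone. Alamar blue growth inhibition read after 48 h.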

CUTLL1 [5] = assay: Induction of PARP1 cleavage in human CUTLL1 cells at 1 uM after 24 hrs by western blotting method; type: functional, cell-based
CUTLL1 [6] = assay: Growth inhibition of human CUTLL1 cells with low GR expression levels after 48 hrs by alamar blue assay; type: functional, cell-based; in short: as §2
[7] = molecular target: T1, Gamma-secretase (Homo sapiens) (UniProt Q96BI3+Q9NZ42+Q8WW43+P49768+Q92542+P49810); assay: Inhibition of gamma secretase in human CUTLL1 cells assessed as effect on NOTCH cleavage level at 100 nM after 24 hrs by Western blotting; type: cell-based
[8] = molecular target: T1, Gamma-secretase (Homo sapiens); assay: Inhibition of gamma secretase in human CUTLL1 cells assessed as effect on NOTCH cleavage level at 100 nM in presence of 1 uM dexamethasone after 24 hrs by Western blotting; type: cell-based
In short: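 Dexamethasone-resistant human T-ALL CUTLL1 cells were treated for 24 h with the gamma-secretase inhibitor at 100 nM together with dexamethasone at 1 μM. Intracellular NOTCH (ICN) protein was then measured by Western blot.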

Row | SMILES | EC50 [1] | EC50 [2] | also measured
1 | Cc1ncc(-c2ccncc2)c(C2CC2)n1 | > 100 µM | > 100 µM | –
2 | Nc1ncc(-c2ccncc2)cn1 | > 100 µM | > 100 µM | –
3 | Nc1ncc(-c2cccnc2)c(C2CC2)n1 | > 100 µM | > 100 µM | –
4 | Cc1nc(N)ncc1-c1ccncc1 | > 100 µM | > 100 µM | –
5 | Nc1ncc(-c2ccccc2)c(C2CC2)n1 | > 100 µM | > 100 µM | –
6 | Nc1ncc(-c2ccnc(Cl)c2)c(C2CC2)n1 | > 100 µM | > 100 µM | –
7 | Nc1ncc(-c2ccncc2-c2ccccc2)c(C2CC2)n1 | > 100 µM | > 100 µM | –
8 | Nc1ncc(-c2cc(Cl)nc(Cl)c2)c(C2CC2)n1 | 7.6 µM | 10 µM | –
9 | Nc1ncc(-c2ccncc2-c2ccoc2)c(C2CC2)n1 | 28 µM | 28 µM | –
10 | Nc1ncc(-c2ccnc(-c3ccoc3)c2)c(C2CC2)n1 | 16 µM | > 100 µM | growth inhibition (GI) (CUTLL1 [3]): inactive
11 | Nc1ncc(-c2ccncc2)c(-c2ccccc2)n1 | > 100 µM | > 100 µM | –
12 | COc1ccc(-c2cnc(N)nc2C2CC2)cc1 | > 100 µM | > 100 µM | –
13 | Nc1ncc(-c2ccncc2)c(C2CCC2)n1 | > 100 µM | > 100 µM | –
14 | Nc1ncc(-c2ccccn2)c(C2CC2)n1 | > 100 µM | > 100 µM | –
15 | Nc1ncc(-c2ccncc2)c(-c2ccoc2)n1 | > 100 µM | > 100 µM | –
16 | Nc1ncc(-c2ccnc3ccccc23)c(C2CC2)n1 | > 100 µM | > 100 µM | –
17 | C[C@@H]1C[C@H]2[C@@H]3CCC4=CC(=O)C=C[C@]4(C)[C@@]3(F)[C@@H](O)C[C@]2(C)[C@@]1(O)C(=O)CO | – | – | growth inhibition (GI) (CUTLL1 [4]): Active; Activity (CUTLL1 [5]): inactive; growth inhibition (GI) (CUTLL1 [6]): inactive
18 | Nc1ncc(-c2ccc(F)cc2)c(C2CC2)n1 | > 100 µM | > 100 µM | –
19 | C=Cc1cnccc1-c1cnc(N)nc1C1CC1 | 29 µM | 30 µM | –
20 | C[C@H](NC(=O)Cc1cc(F)cc(F)c1)C(=O)N[C@H]1N=C(c2ccccc2)c2ccccc2N(C)C1=O | – | – | inhibition [7]: Active; inhibition [8]: Active
21 | Nc1ncc(-c2ccnc(F)c2)c(C2CC2)n1 | > 100 µM | > 100 µM | –
22 | CC(C)c1nc(N)ncc1-c1ccncc1 | > 100 µM | > 100 µM | –

From ChEMBL document CHEMBL3351896, “Small Molecule that Reverses Dexamethasone Resistance in T-cell Acute Lymphoblastic Leukemia (T-ALL)” (ACS Med Chem Lett, 2014)
